According to the M2OR odorant receptor database:
Residue numbers refer to the chain shown, from its start.

Assays:
Conditions in all cases: stereoisomer not certain
OR4N2 = test system: T1, OR4N2
T1 sequence (whole entry): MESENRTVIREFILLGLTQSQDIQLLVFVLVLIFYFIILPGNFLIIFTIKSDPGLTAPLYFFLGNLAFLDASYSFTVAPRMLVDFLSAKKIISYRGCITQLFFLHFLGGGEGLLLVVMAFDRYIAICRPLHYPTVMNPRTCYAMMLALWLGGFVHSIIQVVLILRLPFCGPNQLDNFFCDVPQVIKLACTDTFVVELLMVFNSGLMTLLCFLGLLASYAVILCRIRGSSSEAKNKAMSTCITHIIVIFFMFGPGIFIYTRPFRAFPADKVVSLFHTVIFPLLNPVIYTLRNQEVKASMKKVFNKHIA
Method in brief: (§1)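 Whether a receptor–molecule pair is responsive (active) rests on the original authors' judgment that its measured signal was statistically different from baseline. Pairs without that judgment are non-responsive (inactive). Sources used varied assay methods, commonly transient luciferase assays in mammalian cell lines.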

OR4N4 (Homo sapiens) = target: T2, OR4N4 (Homo sapiens) (UniProt Q8N0Y3)
T2 sequence (whole entry): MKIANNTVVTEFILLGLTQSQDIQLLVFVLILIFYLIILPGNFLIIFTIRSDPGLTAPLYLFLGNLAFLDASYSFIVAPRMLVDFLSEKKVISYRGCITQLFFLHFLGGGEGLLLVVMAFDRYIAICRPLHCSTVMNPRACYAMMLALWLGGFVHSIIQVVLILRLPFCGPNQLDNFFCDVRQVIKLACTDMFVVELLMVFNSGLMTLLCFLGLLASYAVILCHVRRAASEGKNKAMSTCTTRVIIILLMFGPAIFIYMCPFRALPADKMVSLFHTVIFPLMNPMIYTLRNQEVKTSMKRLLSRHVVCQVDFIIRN
Method in brief: as §1

OR4N5 (Homo sapiens) = target: T3, OR4N5 (Homo sapiens) (UniProt Q8IXE1)
T3 sequence (whole entry): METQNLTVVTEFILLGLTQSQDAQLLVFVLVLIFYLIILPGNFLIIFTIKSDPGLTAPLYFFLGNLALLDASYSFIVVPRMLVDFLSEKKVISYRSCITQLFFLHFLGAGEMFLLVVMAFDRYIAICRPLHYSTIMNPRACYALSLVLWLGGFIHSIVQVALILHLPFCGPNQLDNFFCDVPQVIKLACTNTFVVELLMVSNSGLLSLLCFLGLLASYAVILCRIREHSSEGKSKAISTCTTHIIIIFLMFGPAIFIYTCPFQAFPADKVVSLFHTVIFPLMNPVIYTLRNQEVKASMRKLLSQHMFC
Method in brief: as §1

OR4P4 (Homo sapiens) = target: T4, OR4P4 (Homo sapiens) (UniProt Q8NGL7)
T4 sequence (whole entry): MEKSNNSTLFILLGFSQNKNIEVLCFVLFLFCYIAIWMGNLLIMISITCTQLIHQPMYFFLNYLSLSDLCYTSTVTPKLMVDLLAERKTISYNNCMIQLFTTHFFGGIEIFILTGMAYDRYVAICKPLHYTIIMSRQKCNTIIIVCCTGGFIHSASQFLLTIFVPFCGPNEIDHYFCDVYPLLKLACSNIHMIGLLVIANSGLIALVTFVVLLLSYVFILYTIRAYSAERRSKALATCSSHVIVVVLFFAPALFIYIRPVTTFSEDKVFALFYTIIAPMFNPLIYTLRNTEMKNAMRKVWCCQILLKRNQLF
Method in brief: as §1

OR4Q3 (Homo sapiens) = target: T5, OR4Q3 (Homo sapiens) (UniProt Q8NH05)
T5 sequence (whole entry): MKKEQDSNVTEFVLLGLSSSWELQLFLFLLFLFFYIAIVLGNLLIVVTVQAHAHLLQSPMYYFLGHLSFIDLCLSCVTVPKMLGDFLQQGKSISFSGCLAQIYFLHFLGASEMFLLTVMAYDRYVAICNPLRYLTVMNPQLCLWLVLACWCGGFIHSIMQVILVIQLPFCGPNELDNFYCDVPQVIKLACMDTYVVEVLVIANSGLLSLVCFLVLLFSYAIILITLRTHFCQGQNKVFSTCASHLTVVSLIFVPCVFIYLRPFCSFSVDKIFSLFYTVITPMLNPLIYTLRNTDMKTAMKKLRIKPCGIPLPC
Method in brief: as §1

OR4Q3 T135A = test system: T6, OR4Q3 T135A
T6 sequence (whole entry): T5 sequence (whole entry) with T135A
Method in brief: as §1

OR4S1 (Homo sapiens) = target: T7, OR4S1 (Homo sapiens) (UniProt Q8NGB4)
T7 sequence (whole entry): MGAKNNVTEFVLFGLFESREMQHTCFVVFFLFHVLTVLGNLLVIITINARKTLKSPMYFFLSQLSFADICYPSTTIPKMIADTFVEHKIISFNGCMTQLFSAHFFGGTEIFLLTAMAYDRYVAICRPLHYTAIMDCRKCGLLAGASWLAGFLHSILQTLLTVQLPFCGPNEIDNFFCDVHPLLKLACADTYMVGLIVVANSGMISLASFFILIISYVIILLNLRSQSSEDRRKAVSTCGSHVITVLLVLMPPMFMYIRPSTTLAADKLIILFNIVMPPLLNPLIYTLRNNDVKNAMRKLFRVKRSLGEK
Method in brief: as §1

OR4S2 (Homo sapiens) = target: T8, OR4S2 (Homo sapiens) (UniProt Q8NH73)
T8 sequence (whole entry): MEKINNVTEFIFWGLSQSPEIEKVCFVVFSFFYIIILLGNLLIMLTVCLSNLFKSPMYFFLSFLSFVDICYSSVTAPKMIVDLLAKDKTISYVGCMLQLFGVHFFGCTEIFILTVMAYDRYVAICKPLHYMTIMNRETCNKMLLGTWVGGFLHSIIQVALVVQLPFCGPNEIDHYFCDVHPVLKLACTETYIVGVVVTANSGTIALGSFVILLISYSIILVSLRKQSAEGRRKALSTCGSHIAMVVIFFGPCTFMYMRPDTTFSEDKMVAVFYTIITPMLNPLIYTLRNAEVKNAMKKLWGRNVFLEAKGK
Method in brief: as §1

OR4X1 (Homo sapiens) = target: T9, OR4X1 (Homo sapiens) (UniProt Q8NH49)
T9 sequence (whole entry): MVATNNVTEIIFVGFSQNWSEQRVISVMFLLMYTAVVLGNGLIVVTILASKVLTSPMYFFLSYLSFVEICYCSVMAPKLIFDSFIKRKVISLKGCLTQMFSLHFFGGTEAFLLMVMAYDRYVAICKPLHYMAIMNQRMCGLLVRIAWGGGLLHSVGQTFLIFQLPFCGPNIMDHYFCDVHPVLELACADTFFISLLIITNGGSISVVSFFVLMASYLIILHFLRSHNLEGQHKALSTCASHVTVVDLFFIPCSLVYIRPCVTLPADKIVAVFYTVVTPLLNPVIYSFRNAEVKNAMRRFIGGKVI
Method in brief: as §1

OR4X2 (Homo sapiens) = target: T10, OR4X2 (Homo sapiens) (UniProt Q8NGF9)
T10 sequence (whole entry): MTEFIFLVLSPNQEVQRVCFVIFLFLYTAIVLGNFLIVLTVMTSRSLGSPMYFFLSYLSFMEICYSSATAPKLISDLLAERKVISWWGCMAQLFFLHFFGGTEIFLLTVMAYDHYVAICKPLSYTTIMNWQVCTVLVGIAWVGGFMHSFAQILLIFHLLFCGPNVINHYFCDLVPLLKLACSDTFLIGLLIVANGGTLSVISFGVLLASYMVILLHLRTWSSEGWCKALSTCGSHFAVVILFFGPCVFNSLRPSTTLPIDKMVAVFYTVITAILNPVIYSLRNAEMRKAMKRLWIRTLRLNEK
Method in brief: as §1

OR51A2 (Homo sapiens) = target: T11, OR51A2 (Homo sapiens) (UniProt Q8NGJ7)
T11 sequence (whole entry): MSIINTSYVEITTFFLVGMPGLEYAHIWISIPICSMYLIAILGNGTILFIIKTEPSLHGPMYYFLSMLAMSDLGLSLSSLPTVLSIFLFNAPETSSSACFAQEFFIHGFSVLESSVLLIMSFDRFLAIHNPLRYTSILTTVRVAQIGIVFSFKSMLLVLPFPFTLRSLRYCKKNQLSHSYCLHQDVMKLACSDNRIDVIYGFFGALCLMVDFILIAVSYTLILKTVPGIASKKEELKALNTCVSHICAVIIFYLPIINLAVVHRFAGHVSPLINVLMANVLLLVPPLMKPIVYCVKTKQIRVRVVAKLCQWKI
Method in brief: as §1

OR51A4 (Homo sapiens) = target: T12, OR51A4 (Homo sapiens) (UniProt Q8NGJ6)
T12 sequence (whole entry): T11 sequence (whole entry) with G59E, T94I, S97N, S167N, P227L, E235Q, G267R, M288T, K289N, W311R
Method in brief: as §1

OR51A7 (Homo sapiens) = target: T13, OR51A7 (Homo sapiens) (UniProt Q8NH64)
T13 sequence (whole entry): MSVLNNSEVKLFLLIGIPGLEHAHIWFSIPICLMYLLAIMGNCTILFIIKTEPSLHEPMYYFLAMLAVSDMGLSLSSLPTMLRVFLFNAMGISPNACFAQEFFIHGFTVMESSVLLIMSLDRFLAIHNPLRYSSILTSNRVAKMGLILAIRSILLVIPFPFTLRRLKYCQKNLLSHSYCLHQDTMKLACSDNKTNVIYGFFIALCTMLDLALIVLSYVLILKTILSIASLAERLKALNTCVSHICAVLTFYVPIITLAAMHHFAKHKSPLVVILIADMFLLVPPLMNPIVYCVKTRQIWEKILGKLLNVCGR
Method in brief: as §1

OR51B2 (Homo sapiens) = target: T14, OR51B2 (Homo sapiens) (UniProt Q9Y5P1)
T14 sequence (whole entry): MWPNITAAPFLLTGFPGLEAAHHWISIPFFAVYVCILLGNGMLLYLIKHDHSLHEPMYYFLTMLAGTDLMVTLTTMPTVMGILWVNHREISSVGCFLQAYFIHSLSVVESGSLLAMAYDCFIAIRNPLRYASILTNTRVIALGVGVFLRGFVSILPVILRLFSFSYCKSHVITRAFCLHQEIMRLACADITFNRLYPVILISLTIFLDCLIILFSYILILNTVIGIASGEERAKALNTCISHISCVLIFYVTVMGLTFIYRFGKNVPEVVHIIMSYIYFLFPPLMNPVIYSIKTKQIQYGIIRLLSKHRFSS
Method in brief: as §1

OR51B4 (Homo sapiens) = target: T15, OR51B4 (Homo sapiens) (UniProt Q9Y5P0)
T15 sequence (whole entry): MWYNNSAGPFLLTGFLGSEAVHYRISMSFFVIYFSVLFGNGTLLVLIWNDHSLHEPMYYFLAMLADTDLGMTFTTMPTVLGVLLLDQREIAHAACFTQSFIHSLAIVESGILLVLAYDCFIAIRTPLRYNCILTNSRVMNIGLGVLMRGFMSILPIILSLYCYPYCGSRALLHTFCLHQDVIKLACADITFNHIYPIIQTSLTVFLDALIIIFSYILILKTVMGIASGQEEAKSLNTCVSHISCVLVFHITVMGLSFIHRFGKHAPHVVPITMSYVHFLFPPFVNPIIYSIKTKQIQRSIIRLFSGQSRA
Method in brief: as §1

OR51B5 (Homo sapiens) = target: T16, OR51B5 (Homo sapiens) (UniProt Q9H339)
T16 sequence (whole entry): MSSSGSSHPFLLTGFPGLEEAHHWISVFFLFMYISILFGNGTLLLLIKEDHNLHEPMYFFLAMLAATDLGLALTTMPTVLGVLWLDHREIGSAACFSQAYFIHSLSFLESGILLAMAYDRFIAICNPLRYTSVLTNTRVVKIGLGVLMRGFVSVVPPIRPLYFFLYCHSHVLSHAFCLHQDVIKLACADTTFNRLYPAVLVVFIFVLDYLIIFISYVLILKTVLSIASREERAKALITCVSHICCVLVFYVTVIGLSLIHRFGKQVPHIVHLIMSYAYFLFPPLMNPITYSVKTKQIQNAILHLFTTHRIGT
Method in brief: as §1

OR51B6 (Homo sapiens) = target: T17, OR51B6 (Homo sapiens) (UniProt Q9H340)
T17 sequence (whole entry): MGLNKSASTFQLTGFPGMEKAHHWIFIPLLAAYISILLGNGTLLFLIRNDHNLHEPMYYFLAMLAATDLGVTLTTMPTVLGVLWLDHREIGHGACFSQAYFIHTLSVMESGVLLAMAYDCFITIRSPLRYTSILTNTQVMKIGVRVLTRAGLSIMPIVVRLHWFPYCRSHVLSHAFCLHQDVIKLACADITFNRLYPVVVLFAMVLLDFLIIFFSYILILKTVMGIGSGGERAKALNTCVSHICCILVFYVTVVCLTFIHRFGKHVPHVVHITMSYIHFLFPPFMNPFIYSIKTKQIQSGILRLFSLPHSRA
Method in brief: as §1

OR4N4C (Homo sapiens) = OR4N4C (Homo sapiens) (UniProt A0A096LPK9)
Method in brief: as §1

OR4Q2 (Homo sapiens) = OR4Q2 (Homo sapiens) (UniProt P0C623)
Method in brief: as §1

Measured: odorant receptor agonist call;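 note: active if original authors judged signal statistically different from baseline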

Sequence of OR4N4C (Homo sapiens) (A0A096LPK9 whole entry): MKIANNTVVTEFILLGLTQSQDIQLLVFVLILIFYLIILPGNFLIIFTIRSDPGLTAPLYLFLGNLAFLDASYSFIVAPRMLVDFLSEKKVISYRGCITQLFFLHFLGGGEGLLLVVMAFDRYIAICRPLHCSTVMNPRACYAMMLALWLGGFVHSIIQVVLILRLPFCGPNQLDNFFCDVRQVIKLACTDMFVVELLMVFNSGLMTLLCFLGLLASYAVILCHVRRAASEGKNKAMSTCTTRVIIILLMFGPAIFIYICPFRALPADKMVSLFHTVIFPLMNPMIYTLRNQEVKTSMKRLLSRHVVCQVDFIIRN
Sequence of OR4Q2 (Homo sapiens) (P0C623 as listed by the source): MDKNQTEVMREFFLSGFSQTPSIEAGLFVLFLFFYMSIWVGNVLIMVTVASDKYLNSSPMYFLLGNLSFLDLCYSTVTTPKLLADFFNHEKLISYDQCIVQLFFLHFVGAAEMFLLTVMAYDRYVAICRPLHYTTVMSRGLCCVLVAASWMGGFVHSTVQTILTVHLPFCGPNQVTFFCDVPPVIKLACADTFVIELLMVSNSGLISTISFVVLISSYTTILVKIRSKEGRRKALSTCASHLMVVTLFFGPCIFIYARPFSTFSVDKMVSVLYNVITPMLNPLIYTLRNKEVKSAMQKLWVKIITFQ

CCC1OC(=O)C(O)=C1C (stereo not given)
not listed: OR4N4C (Homo sapiens) | OR4Q2 (Homo sapiens)
inactive: all other assays above

CC(C)=CCCC(C)=CCO
inactive: OR4X2 (Homo sapiens) | OR51B5 (Homo sapiens)

CC1=CCC2CC1C2(C)C (stereo not given)
inactive: OR51B5 (Homo sapiens)

CC(C)=CCCC(C)=CCCC(C)=CCO
active: OR51B5 (Homo sapiens)

CCC(S)C(C)CO (stereo not given)
not listed: OR4N2 | OR4Q3 T135A | OR4N4C (Homo sapiens) | OR4Q2 (Homo sapiens)
inactive: all other assays above

CCC(C)CO (stereo not given)
inactive: OR51B5 (Homo sapiens)

CCCCCC(S)C(C)CO (stereo not given)
not listed: OR4N2 | OR4Q3 T135A | OR4N4C (Homo sapiens) | OR4Q2 (Homo sapiens)
inactive: all other assays above

CCCCCC(=O)C(C)C(C)=O (stereo not given)
not listed: OR4N2 | OR4Q3 T135A | OR4N4C (Homo sapiens) | OR4Q2 (Homo sapiens)
inactive: all other assays above

CCCC(=O)CC
inactive: OR51B5 (Homo sapiens)

CCCCCCCC(=O)OC
inactive: OR51B5 (Homo sapiens)

CCCCCCCC(=O)[O-].[H+]
inactive: OR51B5 (Homo sapiens)

Cc1cccc(C)c1C
inactive: OR51B5 (Homo sapiens)

CC(CO)CS (stereo not given)
not listed: OR4N2 | OR4Q3 T135A | OR4N4C (Homo sapiens) | OR4Q2 (Homo sapiens)
inactive: all other assays above

CCCCCCCCC(=O)O
inactive: OR51A4 (Homo sapiens)

CCCCCCCCCCCC(=O)OC
inactive: OR51B5 (Homo sapiens)

CC1=NC(C)C(C)S1 (stereo not given)
not listed: OR4N4C (Homo sapiens) | OR4Q2 (Homo sapiens)
inactive: all other assays above

CCCCC(=O)C(C)=O
inactive: OR51B5 (Homo sapiens)

CC1CCCCCCCCCCCCC(=O)C1 (stereo not given)
not listed: OR4N2 | OR4Q3 T135A
inactive: all other assays above

CCCCCCC=CCCC=O
not listed: OR4N4C (Homo sapiens) | OR4Q2 (Homo sapiens)
inactive: all other assays above
